Data published in ChEMBL document CHEMBL4190252, “Synthesis, antitumor activity and CDK1 inhibiton of new thiazole nortopsentin analogues” (Eur J Med Chem, 2017).

Biological target: Cyclin-dependent kinase 1/cyclin B1 (Homo sapiens, UniProt P06493)
Experiment: Inhibition of recombinant human full length His-tagged CDK1/cyclin B expressed in baculovirus expression system after 60 mins in presence of omnia peptide substrate by fluorescence based assay
How it was run: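 Recombinant human CDK1/cyclin B in kinase buffer with Omnia peptide substrate, ATP and DTT, with inhibitor at 0.1–10 µM. Reactions ran for 60 min at 30 °C, with fluorescence read at ex 360/em 485 nm. Initial velocity came from the RFU-versus-time slope and was plotted against concentration for a dose-response IC50 fit. Values are mean±SD of two determinations.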

Cyclin-dependent kinase 1/cyclin B1, sequence (P06493 whole entry): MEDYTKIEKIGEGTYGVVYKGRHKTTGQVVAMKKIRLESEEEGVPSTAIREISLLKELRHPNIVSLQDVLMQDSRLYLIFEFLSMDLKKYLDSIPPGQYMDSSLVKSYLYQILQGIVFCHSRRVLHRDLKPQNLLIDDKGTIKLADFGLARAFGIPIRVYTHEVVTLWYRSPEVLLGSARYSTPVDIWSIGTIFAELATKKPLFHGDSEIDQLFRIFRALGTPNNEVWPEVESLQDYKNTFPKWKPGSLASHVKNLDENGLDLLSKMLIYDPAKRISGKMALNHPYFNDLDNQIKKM
Cyclin-dependent kinase 1/cyclin B1, sequence (P14635 whole entry, further chain): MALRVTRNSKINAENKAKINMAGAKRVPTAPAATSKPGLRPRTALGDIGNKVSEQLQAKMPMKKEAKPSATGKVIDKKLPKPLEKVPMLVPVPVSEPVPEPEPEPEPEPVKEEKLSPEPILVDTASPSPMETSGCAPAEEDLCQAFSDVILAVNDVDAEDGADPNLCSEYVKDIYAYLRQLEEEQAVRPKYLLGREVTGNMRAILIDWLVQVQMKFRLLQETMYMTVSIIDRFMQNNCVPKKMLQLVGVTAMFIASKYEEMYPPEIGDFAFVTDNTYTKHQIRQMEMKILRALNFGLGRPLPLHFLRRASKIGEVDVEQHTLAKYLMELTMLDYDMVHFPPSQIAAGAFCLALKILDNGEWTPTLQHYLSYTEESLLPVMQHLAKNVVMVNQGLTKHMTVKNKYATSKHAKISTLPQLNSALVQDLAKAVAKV

Cn1cc(-c2nc(-c3cn(C)c4ncccc34)cs2)c2cc(F)ccc21
IC50: 0.97 µM
